The values that follow come from publication PMC7672428 (Nucleic Acids Research, 2020).

Bounds are passed on as bounds.

For data set [1], the target named is Ku70/80 (Homo sapiens, UniProt P12956+P13010). Nature of the data set: Electrophoretic mobility shift assay. It is filed as binding. The gist of the method: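 Purified Ku pre-incubated with varying concentrations of test compound, then added to 5′-[32P]-labeled 30-bp duplex DNA made by annealing a labeled strand to its complement. Incubated 30 min at 25°C, resolved on a 6% non-denaturing polyacrylamide gel, then phosphorimaged and quantified. Triplicate titrations, IC50 from fitted binding curves.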
Chain of Ku70/80 (P12956 whole entry): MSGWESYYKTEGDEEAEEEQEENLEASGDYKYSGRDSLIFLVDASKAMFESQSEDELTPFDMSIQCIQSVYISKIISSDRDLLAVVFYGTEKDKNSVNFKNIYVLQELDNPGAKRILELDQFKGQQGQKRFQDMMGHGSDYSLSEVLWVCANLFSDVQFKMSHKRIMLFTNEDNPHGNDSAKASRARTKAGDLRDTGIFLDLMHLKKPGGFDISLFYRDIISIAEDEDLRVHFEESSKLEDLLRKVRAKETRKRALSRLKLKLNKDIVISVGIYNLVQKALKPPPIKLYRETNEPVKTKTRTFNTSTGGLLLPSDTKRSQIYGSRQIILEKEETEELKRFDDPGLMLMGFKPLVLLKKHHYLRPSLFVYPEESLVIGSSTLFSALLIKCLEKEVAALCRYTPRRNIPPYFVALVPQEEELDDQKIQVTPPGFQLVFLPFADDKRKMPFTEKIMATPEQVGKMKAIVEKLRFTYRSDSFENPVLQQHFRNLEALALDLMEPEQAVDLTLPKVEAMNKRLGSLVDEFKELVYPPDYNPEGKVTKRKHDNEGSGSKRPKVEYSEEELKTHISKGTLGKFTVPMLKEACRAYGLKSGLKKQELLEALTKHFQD
Chain of Ku70/80 (P13010 whole entry): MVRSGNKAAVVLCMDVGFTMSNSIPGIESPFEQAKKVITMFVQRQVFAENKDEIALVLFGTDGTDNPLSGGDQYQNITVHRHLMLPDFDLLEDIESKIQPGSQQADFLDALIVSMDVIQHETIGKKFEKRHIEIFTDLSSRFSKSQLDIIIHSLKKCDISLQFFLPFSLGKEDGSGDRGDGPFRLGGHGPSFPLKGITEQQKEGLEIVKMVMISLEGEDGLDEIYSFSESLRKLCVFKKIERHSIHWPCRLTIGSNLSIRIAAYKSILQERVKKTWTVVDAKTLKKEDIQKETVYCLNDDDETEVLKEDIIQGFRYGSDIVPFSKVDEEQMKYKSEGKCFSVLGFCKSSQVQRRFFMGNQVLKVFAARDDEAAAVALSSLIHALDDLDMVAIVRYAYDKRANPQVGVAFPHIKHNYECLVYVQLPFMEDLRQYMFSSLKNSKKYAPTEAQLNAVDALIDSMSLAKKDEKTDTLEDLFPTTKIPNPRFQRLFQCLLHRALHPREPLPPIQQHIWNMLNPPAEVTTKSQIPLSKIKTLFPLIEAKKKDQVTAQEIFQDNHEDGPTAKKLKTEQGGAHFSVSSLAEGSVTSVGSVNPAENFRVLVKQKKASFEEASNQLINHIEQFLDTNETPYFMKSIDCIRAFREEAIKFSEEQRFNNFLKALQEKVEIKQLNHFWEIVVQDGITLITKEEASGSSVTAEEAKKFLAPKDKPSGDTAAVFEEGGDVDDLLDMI
(In general: A gel shift assay detects complexes by their altered migration in electrophoresis.)

Data set [2] deals with DNA-PK (Homo sapiens, UniProt P12956+P13010). In words: DNA-PK phosphoryl-transferase kinase assay with p53 peptide substrate. Type of data set: biochemical. The gist of the method: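 DNA-PKcs purified from HeLa or HEK 293 cells and combined with Ku; test compound pre-incubated with the enzyme 15 min. Reaction started with ATP, unlabeled 30-bp duplex DNA and synthetic p53-based peptide. [32P] transfer run at 37°C for 15 min, stopped with 30% acetic acid, spotted on P81 filters and washed. Read by phosphorimaging. Triplicate titrations, IC50 from fitted binding curves.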
Chain of DNA-PK (P12956 whole entry): as the sequence (P12956 whole entry) above
Chain of DNA-PK (P13010 whole entry): as the sequence (P13010 whole entry) above

Data set [3] can be described thus: Solubility and stability. It is filed as physicochemical.
Data set [4] relates to Ku80-wt mouse embryo fibroblasts (MEF). In words: CCK-8 cell viability, wild type MEF. It is filed as cell-based. The conditions noted are these: 20 μM. The essentials: (§1)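 Ku80-wt and Ku80-null MEFs in RPMI with 10% FBS, 5 × 10^3 per well, grown 24 h before treatment. Exposed 48 h in Opti-MEM to vehicle or 20 μM test compound, concurrently with indicated bleomycin concentrations (or compound alone), 1% DMSO constant. CCK-8 about 2 h, A450 read; percent viability relative to vehicle controls. Mean and SEM of triplicates.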

Data set [5] relates to Ku80-null mouse embryo fibroblasts (MEF). Nature of the data set: CCK-8 cell viability, Ku80-null MEF. Type of data set: cell-based. The gist of the method:
as §1

Data set [6] concerns γ-H2AX in H460 cells. Nature of the data set: Immunofluorescence of γ-H2AX after Bleomycin. It is filed as cell-based. The conditions noted are these: 20 μM, 10 μM Bleomycin 1 h. The gist of the method:
(§2)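 H460 cells on coverslips overnight, then 10 μM bleomycin for 1 h at 37 °C with 20 μM test compound, given concurrently or after 1 or 2 h preincubation; controls in 1% DMSO. Fixed in 4% PFA, permeabilised in 0.1% Triton, blocked. Stained with anti-p-DNA-PKcs S2056 and anti-γH2AX S139 (1:200, overnight 4 °C), plus DAPI. Fiji scored p-S2056 intensity and γH2AX foci over 200 cells; median, unpaired t-test.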

For data set [7], the target named is Ku protein (Homo sapiens, UniProt P12956+P13010). In words: Thermal-shift assay. Type of data set: binding. The essentials:
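Purified Ku70/80 (baculovirus-infected Sf9 cells) mixed with DMSO vehicle or a fixed test-compound concentration, then split into aliquots. Aliquots heated 3 min at a range of temperatures, cooled to 4 °C and spun at 12,000 × g for 20 min. Soluble Ku70 detected by SDS-PAGE western blot with chemiluminescence. Band intensities normalised to the 40 °C point, fit to a 4-parameter sigmoid, giving T1/2.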

Data set [8] relates to H460 cells. Nature of the data set: CRISPR/Cas9 HDR-mediated gene insertion at EMX1. It is filed as cell-based. The conditions noted are these: 20 μM. The essentials:
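Donor carrying GFP and a puromycin-resistance gene, flanked by 800 bp homology arms to an EMX1 CRISPR cut site, co-transfected into H460 cells with EMX1 gRNA and Cas9 plasmids, with vehicle or 20 μM test compound. Junctional PCR on genomic DNA scored precise homologous integration among puromycin-resistant clones.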

Data set [9] has as its system DNA-PKcs p-S2056 in H460 cells. Nature of the data set: Immunofluorescence of DNA-PKcs p-S2056 after Bleomycin. It is filed as cell-based. The conditions noted are these: 20 μM, concurrent or 1-2 h pre-incubation, 10 μM Bleomycin 1 h. The gist of the method: as §2
Data set [10] concerns the target MELK kinase (Homo sapiens, UniProt Q14680). In words: Kinase screen. Type of data set: biochemical. The conditions noted are these: 2.5 μM. The essentials:
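Panel of 24 kinases, each with its own substrate, run in triplicate with or without 2.5 μM test compound using ADP-Glo. After ATP depletion, generated ADP was read by coupled luciferase luminescence. Percent activity remaining, or inhibition, calculated relative to DMSO vehicle controls.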

Data set [11] concerns H460 cells. Nature of the data set: CCK-8 cell viability with etoposide. It is filed as cell-based. The conditions noted are these: 20 μM, 48 h. The gist of the method: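 H460 cells in RPMI with 10% FBS, plated at 5 × 10^3 per well and grown 24 h. Treated 48 h in Opti-MEM with 20 μM test compound or vehicle plus indicated etoposide concentrations, DMSO held at 1%. CCK-8 added for about 2 h, then A450 read; percent viability taken relative to vehicle-treated controls. Mean and SEM of triplicates.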

Chain of Ku protein (P12956 whole entry): as the sequence (P12956 whole entry) above
Chain of Ku protein (P13010 whole entry): as the sequence (P13010 whole entry) above
Chain of MELK kinase (Q14680 whole entry): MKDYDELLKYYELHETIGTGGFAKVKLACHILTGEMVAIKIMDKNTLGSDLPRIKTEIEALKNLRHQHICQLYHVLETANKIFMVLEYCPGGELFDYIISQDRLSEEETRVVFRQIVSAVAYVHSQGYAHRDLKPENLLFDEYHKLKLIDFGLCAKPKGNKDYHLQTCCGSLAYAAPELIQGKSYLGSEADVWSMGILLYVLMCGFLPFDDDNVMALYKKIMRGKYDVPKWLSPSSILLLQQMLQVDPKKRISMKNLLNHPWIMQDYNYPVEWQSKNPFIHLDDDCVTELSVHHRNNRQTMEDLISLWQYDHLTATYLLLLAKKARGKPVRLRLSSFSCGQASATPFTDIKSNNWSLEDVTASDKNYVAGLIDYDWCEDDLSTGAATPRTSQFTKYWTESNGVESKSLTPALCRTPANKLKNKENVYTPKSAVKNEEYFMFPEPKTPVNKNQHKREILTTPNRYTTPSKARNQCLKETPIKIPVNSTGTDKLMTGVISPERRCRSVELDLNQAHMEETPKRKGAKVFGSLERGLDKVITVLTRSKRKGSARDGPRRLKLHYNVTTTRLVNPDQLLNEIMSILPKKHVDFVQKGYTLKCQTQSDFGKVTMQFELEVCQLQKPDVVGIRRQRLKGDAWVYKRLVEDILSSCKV

For `O=c1cc(N2CCOCC2)oc2c(-c3cccc4c3sc3ccccc34)cccc12` [NU7441, reference compound], the “impact on Ku–DNA binding activity” value in data set [1] is given as “no impact”.
`COc1cccc(NC(=O)c2cc(-c3ccc(/C=C4\C(=O)N(c5cccc(C(=O)O)c5)N=C4C)o3)ccc2Cl)c1` [compound 68]: half-maximal inhibition in data set [2] (IC50) was put at 3.12 ± 0.7 µM. The “solubility compared to 5102 and 5135” value in data set [3] is reported as “significant increase in solubility”. In addition, in data set [4] (concurrent 48 h with Bleomycin), the “sensitivity to Bleomycin induced by compound, wild type cells” value is “increased sensitivity”. Further, in data set [4] (preliminary single agent experiments), the “reduction in survival, single agent” value is listed as < 10%. The “fold increase in Ku–DNA binding inhibitory activity” value in [1] (on incorporation of 3-methoxyphenyl amide into X80) was 4 fold. The “sensitivity to Bleomycin induced by compound, Ku80-null cells” value in data set [5] (20 μM, concurrent 48 h with Bleomycin) is given as “no significant increase in sensitivity”.
As to `COc1cccc(NC(=O)c2cc(-c3ccc(CC4C(=O)N(c5cccc(C(=O)O)c5)N=C4C)o3)ccc2Cl)c1` (stereo not drawn) [compound 149], the IC50 (usually the concentration at which inhibition is half-maximal) was determined as 0.5 ± 0.03 µM in data set [2] and 3.72 ± 1.5 µM in data set [1].
With `COc1cccc(NC(=O)c2cc(-c3ccc(CC4C(=O)N(c5cccc(-c6nnn[nH]6)c5)N=C4C)o3)ccc2Cl)c1` (stereo not drawn) [compound 245], the “γ-H2AX (DDR)” value in data set [6] was “inhibition of the DDR”. For the same compound, the “shift in Tm of Ku” value in data set [7] (vs vehicle Tm of 50°C) came out at 6 °C. In addition, in data set [7] (with compound), the “Tm of Ku” value came out at 56 °C. Besides, the “Insertion efficiency (%)” value in [8] came out at 80%. The IC50 in [2] turned out to be 0.24 ± 0.015 µM; in data set [1] it was 1.99 ± 0.9 µM. In addition, the “DNA-PKcs Ser 2056 phosphorylation in cells” value in data set [9] is listed as “reduced Ser 2056 phosphorylation”. The “inhibition of MELK kinase” value in data set [10] is on record as “moderate inhibition”.
With `COc1cccc(NC(=O)c2cc(-c3ccc(CC4C(=O)N(c5cccc(C(=O)O)c5)N=C4C(F)(F)F)o3)ccc2Cl)c1` (stereo not drawn) [compound 322], the sensitization to etoposide result in data set [11] is recorded as “Sensitization to etoposide”. Also, the IC50 in data set [2] was found to be 0.11 ± 0.02 µM; in data set [1], 2.66 ± 0.3 µM.
Turning to Bleomycin [reference compound], the “increased sensitivity of Ku80-null cells compared to wt MEFs” value in data set [5] (48 h, CCK-8) is ~6 fold.
